Assay results: ChEMBL document CHEMBL1165969, “Synthesis and cytotoxicity of novel indirubin-5-carboxamides” (Bioorg Med Chem, 2010)

Tests used:
[1] = molecular target: Cyclin-dependent kinase 2/cyclin E1 (Homo sapiens) (UniProt P24864+P24941); experiment: Inhibition of CDK2/Cyclin E assessed as residual activity at 1 uM after 80 mins by microplate scintillation counting; assay type: protein-complex assay
[2] = molecular target: Serine/threonine-protein kinase B-raf (Homo sapiens) (UniProt P15056); experiment: Inhibition of B-Raf assessed as residual activity at 10 uM after 80 mins by microplate scintillation counting
[3] = molecular target: Tyrosine-protein kinase JAK2 (Homo sapiens) (UniProt O60674); experiment: Inhibition of JAK2 assessed as residual activity at 10 uM after 80 mins by microplate scintillation counting
[4] = molecular target: Cyclin-dependent kinase 1/cyclin B1 (Homo sapiens) (UniProt P06493+P14635); experiment: Inhibition of CDK1/Cyclin B1 assessed as residual activity at 10 uM after 80 mins by microplate scintillation counting; assay type: protein-complex assay
[5] = Antiproliferative activity against human LXFL 529L cells after 3 days by sulforhodamine B assay; assay type: functional, cell-based; conditions: Homo sapiens, LXFL 529L, 72 h
Summary of the method: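 Cells kept at 37 °C in humidified 5% CO2 in RPMI 1640 with 10% heat-inactivated FBS, penicillin (100 units/mL) and streptomycin, and checked for mycoplasma. Seeded, grown 24 h, then exposed to drug for 3 days in serum-containing medium. Fixed with 50% TCA solution for 1 h at 4 °C, stained with 0.4% SRB, dye eluted in 10 mM Tris pH 10.5, read at 570 nm. Growth expressed as % T/C; IC50 derived.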

[6] = molecular target: Epidermal growth factor receptor (Homo sapiens) (UniProt P00533); experiment: Inhibition of EGFR assessed as residual activity at 10 uM after 80 mins by microplate scintillation counting
[7] = molecular target: Vascular endothelial growth factor receptor 2 (Homo sapiens) (UniProt P35968); experiment: Inhibition of VEGFR2 assessed as residual activity at 1 uM after 80 mins by microplate scintillation counting
Summary of the method: (§1)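 Kinase profiling was outsourced to a contract laboratory as a panel of 30 protein kinases. Each compound was tested at two concentrations, and residual kinase activity was recorded.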

[8] = molecular target: Serine/threonine-protein kinase Chk1 (Homo sapiens) (UniProt O14757); experiment: Inhibition of CHK1 assessed as residual activity at 10 uM after 80 mins by microplate scintillation counting
[9] = molecular target: Platelet-derived growth factor receptor alpha (Homo sapiens) (UniProt P16234); experiment: Inhibition of PDGFRalpha assessed as residual activity at 10 uM after 80 mins by microplate scintillation counting
[10] = molecular target: Aurora kinase C (Homo sapiens) (UniProt Q9UQB9); experiment: Inhibition of Aurora C assessed as residual activity at 10 uM after 80 mins by microplate scintillation counting
[11] = molecular target: Proto-oncogene tyrosine-protein kinase Src (Homo sapiens) (UniProt P12931); experiment: Inhibition of SRC assessed as residual activity at 1 uM after 80 mins by microplate scintillation counting; summary of the method: as §1
[12] = molecular target: T1, Cyclin-dependent kinase 4/cyclin D1 (Homo sapiens) (UniProt P11802+P24385); experiment: Inhibition of CDK4/Cyclin D1 assessed as residual activity at 1 uM after 80 mins by microplate scintillation counting; assay type: protein-complex assay
[13] = molecular target: RAF proto-oncogene serine/threonine-protein kinase (Homo sapiens) (UniProt P04049); experiment: Inhibition of RAF1 assessed as residual activity at 10 uM after 80 mins by microplate scintillation counting; summary of the method: as §1
[14] = molecular target: RAF proto-oncogene serine/threonine-protein kinase (Homo sapiens) (UniProt P04049); experiment: Inhibition of RAF1 assessed as residual activity at 1 uM after 80 mins by microplate scintillation counting; summary of the method: as §1
[15] = molecular target: Glycogen synthase kinase-3 beta (Homo sapiens, UniProt P49841); experiment: Inhibition of GSK3-beta assessed as inhibition of [33Pi] incorporation after 80 mins by microplate scintillation counting
[16] = molecular target: Vascular endothelial growth factor receptor 3 (Homo sapiens) (UniProt P35916); experiment: Inhibition of VEGFR3 assessed as residual activity at 10 uM after 80 mins by microplate scintillation counting; summary of the method: as §1
[17] = molecular target: Insulin-like growth factor 1 receptor (Homo sapiens) (UniProt P08069); experiment: Inhibition of IGF1R assessed as residual activity at 1 uM after 80 mins by microplate scintillation counting
[18] = molecular target: Receptor tyrosine-protein kinase erbB-2 (Homo sapiens) (UniProt P04626); experiment: Inhibition of ERBB2 assessed as residual activity at 10 uM after 80 mins by microplate scintillation counting
[19] = molecular target: T1, Cyclin-dependent kinase 4/cyclin D1 (Homo sapiens); experiment: Inhibition of CDK4/Cyclin D1 assessed as residual activity at 10 uM after 80 mins by microplate scintillation counting; assay type: protein-complex assay
[20] = molecular target: Aurora kinase B (Homo sapiens) (UniProt Q96GD4); experiment: Inhibition of Aurora B assessed as residual activity at 10 uM after 80 mins by microplate scintillation counting
[21] = molecular target: Aurora kinase A (Homo sapiens) (UniProt O14965); experiment: Inhibition of Aurora A assessed as residual activity at 1 uM after 80 mins by microplate scintillation counting
[22] = molecular target: Tyrosine-protein kinase Fgr (Homo sapiens) (UniProt P09769); experiment: Inhibition of FGR assessed as residual activity at 10 uM after 80 mins by microplate scintillation counting
[23] = molecular target: Vascular endothelial growth factor receptor 2 (Homo sapiens) (UniProt P35968); experiment: Inhibition of VEGFR2 assessed as residual activity at 10 uM after 80 mins by microplate scintillation counting; summary of the method: as §1
[24] = molecular target: Platelet-derived growth factor receptor alpha (Homo sapiens) (UniProt P16234); experiment: Inhibition of PDGFRalpha assessed as residual activity at 1 uM after 80 mins by microplate scintillation counting
[25] = molecular target: Serine/threonine-protein kinase Chk1 (Homo sapiens) (UniProt O14757); experiment: Inhibition of CHK1 assessed as residual activity at 1 uM after 80 mins by microplate scintillation counting
[26] = molecular target: Aurora kinase C (Homo sapiens) (UniProt Q9UQB9); experiment: Inhibition of Aurora C assessed as residual activity at 1 uM after 80 mins by microplate scintillation counting
[27] = molecular target: Aurora kinase B (Homo sapiens) (UniProt Q96GD4); experiment: Inhibition of Aurora B assessed as residual activity at 1 uM after 80 mins by microplate scintillation counting
[28] = molecular target: Aurora kinase A (Homo sapiens) (UniProt O14965); experiment: Inhibition of Aurora A assessed as residual activity at 10 uM after 80 mins by microplate scintillation counting
[29] = molecular target: Mast/stem cell growth factor receptor Kit (Homo sapiens) (UniProt P10721); experiment: Inhibition of KIT assessed as residual activity at 10 uM after 80 mins by microplate scintillation counting
[30] = molecular target: Epidermal growth factor receptor (Homo sapiens) (UniProt P00533); experiment: Inhibition of EGFR assessed as residual activity at 1 uM after 80 mins by microplate scintillation counting
[31] = molecular target: Tyrosine-protein kinase JAK2 (Homo sapiens) (UniProt O60674); experiment: Inhibition of JAK2 assessed as residual activity at 1 uM after 80 mins by microplate scintillation counting
[32] = molecular target: Cyclin-dependent kinase 2/cyclin A (Homo sapiens) (UniProt P24941+P20248+P78396); experiment: Inhibition of CDK2/Cyclin A assessed as residual activity at 1 uM after 80 mins by microplate scintillation counting; assay type: protein-complex assay
[33] = molecular target: Serine/threonine-protein kinase Chk2 (Homo sapiens) (UniProt O96017); experiment: Inhibition of CHK2 assessed as residual activity at 10 uM after 80 mins by microplate scintillation counting
[34] = molecular target: Proto-oncogene tyrosine-protein kinase Src (Homo sapiens) (UniProt P12931); experiment: Inhibition of SRC assessed as residual activity at 10 uM after 80 mins by microplate scintillation counting; summary of the method: as §1
[35] = molecular target: Fibroblast growth factor receptor 1 (Homo sapiens) (UniProt P11362); experiment: Inhibition of FGFR1 assessed as residual activity at 10 uM after 80 mins by microplate scintillation counting
[36] = molecular target: Insulin-like growth factor 1 receptor (Homo sapiens) (UniProt P08069); experiment: Inhibition of IGF1R assessed as residual activity at 10 uM after 80 mins by microplate scintillation counting

Aurora kinase B (Homo sapiens), sequence (Q96GD4 whole entry): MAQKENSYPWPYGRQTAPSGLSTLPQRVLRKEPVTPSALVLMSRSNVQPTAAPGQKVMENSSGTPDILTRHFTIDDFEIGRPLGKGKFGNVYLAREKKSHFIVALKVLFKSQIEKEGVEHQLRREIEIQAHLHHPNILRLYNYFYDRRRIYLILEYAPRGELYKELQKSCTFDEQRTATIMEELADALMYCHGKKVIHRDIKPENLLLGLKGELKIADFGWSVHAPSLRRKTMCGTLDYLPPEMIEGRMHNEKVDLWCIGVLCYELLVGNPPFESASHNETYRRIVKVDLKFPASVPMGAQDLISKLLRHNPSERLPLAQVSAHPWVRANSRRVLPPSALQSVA
Epidermal growth factor receptor (Homo sapiens), sequence (P00533 whole entry): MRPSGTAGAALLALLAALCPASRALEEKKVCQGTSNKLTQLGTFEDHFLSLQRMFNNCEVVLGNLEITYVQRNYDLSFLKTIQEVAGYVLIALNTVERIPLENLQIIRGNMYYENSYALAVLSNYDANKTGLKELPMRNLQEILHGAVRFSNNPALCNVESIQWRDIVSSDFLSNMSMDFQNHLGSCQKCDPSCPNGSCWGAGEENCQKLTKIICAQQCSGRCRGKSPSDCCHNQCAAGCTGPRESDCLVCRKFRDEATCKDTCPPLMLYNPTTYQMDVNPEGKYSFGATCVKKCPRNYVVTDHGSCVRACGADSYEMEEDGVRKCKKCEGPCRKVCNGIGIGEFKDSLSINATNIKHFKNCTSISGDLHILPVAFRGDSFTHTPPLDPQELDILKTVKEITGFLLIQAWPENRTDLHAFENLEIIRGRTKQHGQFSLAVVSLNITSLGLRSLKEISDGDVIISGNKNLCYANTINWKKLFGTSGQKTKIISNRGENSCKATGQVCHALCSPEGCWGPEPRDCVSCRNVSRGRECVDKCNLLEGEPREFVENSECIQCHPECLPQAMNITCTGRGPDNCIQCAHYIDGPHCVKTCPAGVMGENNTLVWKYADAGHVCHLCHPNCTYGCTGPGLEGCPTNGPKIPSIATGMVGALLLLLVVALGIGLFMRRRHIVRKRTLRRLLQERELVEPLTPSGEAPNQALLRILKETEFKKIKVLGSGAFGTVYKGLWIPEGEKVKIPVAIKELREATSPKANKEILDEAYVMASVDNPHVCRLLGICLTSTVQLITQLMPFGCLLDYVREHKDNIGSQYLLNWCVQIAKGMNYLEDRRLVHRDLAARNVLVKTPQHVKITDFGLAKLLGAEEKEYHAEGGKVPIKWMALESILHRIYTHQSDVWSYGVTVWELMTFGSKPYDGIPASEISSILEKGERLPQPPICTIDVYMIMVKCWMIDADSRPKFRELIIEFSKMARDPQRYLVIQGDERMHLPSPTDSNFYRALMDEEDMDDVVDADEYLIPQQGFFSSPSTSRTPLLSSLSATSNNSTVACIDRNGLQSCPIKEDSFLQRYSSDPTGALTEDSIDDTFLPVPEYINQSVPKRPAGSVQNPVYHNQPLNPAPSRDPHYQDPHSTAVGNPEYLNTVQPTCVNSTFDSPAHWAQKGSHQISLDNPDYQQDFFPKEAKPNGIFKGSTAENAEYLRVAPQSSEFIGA
Insulin-like growth factor 1 receptor (Homo sapiens), sequence (P08069 31-736 limits assumed): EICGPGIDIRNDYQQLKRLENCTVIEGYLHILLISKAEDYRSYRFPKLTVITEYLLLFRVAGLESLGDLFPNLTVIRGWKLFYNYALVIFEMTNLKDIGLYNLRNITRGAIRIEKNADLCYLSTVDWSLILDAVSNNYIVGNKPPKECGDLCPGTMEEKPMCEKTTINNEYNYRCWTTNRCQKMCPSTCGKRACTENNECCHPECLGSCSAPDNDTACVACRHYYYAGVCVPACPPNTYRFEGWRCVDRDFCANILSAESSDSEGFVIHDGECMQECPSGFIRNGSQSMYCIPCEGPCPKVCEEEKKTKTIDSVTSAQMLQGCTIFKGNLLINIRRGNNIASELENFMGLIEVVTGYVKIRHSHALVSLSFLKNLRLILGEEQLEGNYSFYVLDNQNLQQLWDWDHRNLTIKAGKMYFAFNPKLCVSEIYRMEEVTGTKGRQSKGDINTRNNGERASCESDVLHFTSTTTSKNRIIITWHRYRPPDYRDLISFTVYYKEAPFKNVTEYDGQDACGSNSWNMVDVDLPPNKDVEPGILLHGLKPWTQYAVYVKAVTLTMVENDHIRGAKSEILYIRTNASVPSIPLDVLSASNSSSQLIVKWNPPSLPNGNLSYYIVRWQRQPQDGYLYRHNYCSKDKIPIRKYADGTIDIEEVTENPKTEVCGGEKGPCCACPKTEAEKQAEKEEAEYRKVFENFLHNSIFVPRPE
Insulin-like growth factor 1 receptor (Homo sapiens), sequence (P08069 741-1367 limits assumed): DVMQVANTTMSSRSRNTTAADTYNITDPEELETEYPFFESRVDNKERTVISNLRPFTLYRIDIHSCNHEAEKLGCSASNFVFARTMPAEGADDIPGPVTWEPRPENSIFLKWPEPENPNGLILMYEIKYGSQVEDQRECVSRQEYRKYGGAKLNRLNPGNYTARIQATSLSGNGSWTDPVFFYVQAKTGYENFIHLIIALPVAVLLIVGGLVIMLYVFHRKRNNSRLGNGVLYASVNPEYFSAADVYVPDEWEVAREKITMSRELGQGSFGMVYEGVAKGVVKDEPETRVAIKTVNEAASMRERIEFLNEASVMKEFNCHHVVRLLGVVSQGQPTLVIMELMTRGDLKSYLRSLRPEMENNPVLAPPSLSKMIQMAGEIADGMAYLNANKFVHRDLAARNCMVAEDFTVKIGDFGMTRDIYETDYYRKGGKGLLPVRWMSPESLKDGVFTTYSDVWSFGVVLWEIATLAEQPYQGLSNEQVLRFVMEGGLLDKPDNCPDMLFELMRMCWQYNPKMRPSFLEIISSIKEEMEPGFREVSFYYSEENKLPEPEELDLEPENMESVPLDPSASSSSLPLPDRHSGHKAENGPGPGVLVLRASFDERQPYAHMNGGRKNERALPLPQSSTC
Platelet-derived growth factor receptor alpha (Homo sapiens), sequence (P16234 whole entry): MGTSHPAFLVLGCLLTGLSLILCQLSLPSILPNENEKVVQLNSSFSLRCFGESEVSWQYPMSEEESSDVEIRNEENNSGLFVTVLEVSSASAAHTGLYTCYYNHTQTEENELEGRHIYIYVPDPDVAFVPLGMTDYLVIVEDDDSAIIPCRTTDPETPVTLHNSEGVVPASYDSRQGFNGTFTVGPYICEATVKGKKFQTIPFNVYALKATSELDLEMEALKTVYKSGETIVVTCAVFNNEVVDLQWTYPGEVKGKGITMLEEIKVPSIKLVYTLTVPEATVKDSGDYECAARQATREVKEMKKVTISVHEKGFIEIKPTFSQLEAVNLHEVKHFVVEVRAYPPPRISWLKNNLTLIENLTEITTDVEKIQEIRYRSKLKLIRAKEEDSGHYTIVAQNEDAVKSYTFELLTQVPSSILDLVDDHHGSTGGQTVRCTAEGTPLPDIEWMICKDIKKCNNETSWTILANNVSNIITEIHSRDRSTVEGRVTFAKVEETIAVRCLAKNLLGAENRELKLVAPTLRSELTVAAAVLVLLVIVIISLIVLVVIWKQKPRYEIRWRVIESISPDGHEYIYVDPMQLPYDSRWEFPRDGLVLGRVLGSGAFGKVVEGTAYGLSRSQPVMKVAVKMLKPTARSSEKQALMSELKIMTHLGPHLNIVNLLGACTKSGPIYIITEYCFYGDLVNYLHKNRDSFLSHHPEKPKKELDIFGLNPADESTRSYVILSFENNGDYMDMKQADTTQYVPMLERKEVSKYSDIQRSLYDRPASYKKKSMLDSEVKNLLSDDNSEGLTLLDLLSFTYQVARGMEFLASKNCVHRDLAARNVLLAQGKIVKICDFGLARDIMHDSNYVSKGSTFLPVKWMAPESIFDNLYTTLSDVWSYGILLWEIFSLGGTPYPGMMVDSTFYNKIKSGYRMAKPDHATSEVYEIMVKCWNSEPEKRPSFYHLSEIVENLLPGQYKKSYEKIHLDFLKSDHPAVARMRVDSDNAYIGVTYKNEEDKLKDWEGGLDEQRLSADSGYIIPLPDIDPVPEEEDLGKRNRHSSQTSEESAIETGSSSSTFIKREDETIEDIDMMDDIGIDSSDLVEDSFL
Aurora kinase C (Homo sapiens), sequence (Q9UQB9 whole entry): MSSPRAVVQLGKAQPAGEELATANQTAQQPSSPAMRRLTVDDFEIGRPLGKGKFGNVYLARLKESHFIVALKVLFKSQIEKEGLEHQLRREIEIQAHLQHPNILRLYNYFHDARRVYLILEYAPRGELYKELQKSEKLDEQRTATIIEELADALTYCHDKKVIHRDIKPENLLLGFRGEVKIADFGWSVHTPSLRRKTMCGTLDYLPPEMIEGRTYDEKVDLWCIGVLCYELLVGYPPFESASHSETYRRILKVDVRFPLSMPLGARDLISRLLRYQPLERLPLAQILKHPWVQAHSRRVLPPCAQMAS
Serine/threonine-protein kinase Chk1 (Homo sapiens), sequence (O14757 whole entry): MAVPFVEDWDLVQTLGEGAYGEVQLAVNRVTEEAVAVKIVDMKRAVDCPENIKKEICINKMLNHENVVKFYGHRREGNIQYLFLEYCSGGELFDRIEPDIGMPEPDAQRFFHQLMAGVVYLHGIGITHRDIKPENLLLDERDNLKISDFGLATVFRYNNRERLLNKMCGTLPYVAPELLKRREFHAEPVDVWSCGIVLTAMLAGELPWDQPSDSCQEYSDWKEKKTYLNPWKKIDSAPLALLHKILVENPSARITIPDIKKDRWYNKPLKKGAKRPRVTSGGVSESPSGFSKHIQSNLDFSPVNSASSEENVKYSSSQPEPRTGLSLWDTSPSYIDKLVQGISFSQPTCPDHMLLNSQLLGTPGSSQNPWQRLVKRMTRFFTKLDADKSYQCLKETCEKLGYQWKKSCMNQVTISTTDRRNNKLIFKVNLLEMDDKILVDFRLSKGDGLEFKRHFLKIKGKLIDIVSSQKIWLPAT

Activity [1]: 63%
Activity [2]: 106%
Activity [3]: 48%
Activity [4]: 23%
Activity [6]: 43%
Activity [7]: 100%
Activity [8]: 45%
Activity [9]: 31%
Activity [10]: 92%
Activity [11]: 132%
Activity [12]: 64%
Activity [13]: 53%
Activity [14]: 94%
IC50 [15]: 100 nM
Activity [16]: 37%
Activity [17]: 102%
Activity [18]: 40%
Activity [19]: 18%
Activity [20]: 73%
Activity [21]: 86%
Activity [22]: < 50%
Activity [23]: 65%
Activity [24]: 94%
Activity [25]: 106%
Activity [26]: 83%
Activity [27]: 98%
Activity [28]: 63%
Activity [29]: 129%
Activity [30]: 99%
Activity [31]: 95%
Activity [32]: 60%
Activity [33]: 69%
Activity [34]: 271%
Activity [35]: 83%
Activity [36]: 103%
SMILES: CN1CCN(c2ccc(NC(=O)c3ccc4c(c3)/C(=C3/Nc5ccccc5C3=O)C(=O)N4)cc2)CC1
IC50 [5]: 540 nM
